# Assay results as given in ChEMBL document CHEMBL1143257, “Structure-activity relationships of novel HIV-1 protease inhibitors containing the 3-amino-2-chlorobenzoyl-allophenylnorstatine structure” (Bioorg Med Chem, 2008).
# pEC50, pIC50, pKi: −log10 of the molar value.
# Key:
# [1] = Metabolic stability in human liver microsomes assessed as compound remaining at 5 uM in presence of 2.5 uM ritonavir by RP-HPLC; type: ADME, Microsome; conditions: with ritonavir 2.5 uM, read-out: Stability
# [2] = Metabolic stability in rat liver microsomes assessed as compound remaining at 5 uM in presence of 2.5 uM ritonavir by RP-HPLC; type: ADME, Microsome; conditions: with ritonavir 2.5 uM, read-out: Stability
# [3] = Metabolic stability in dog liver microsomes assessed as compound remaining at 5 uM by RP-HPLC; type: ADME, Canis lupus familiaris, Microsome; conditions: read-out: Stability
# Method in brief: (§1)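 Test drug at 5 µM incubated with liver microsomes (0.5 mg/ml) plus cofactor (1 mM NADPH or 5 mM UDPGA) at 37 °C for 30 min. Residual drug measured by RP-HPLC. Values are the mean percent remaining of duplicates.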
# [4] = Metabolic stability in dog liver microsomes assessed as compound remaining at 5 uM in presence of 0.5 uM ritonavir by RP-HPLC; type: ADME, Canis lupus familiaris, Microsome; conditions: with ritonavir 0.5 uM, read-out: Stability
# [5] = system: Human immunodeficiency virus 1; assay: Antiviral activity against HIV1 mutant strain 7; type: functional, organism-based
# Method in brief: (§2)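 PhenoSense phenotypic assay. Strain 7 protease mutations include T4A, L10I, K20R, L23I, L33F, E35D, M36I, K43T, M46L. EC50 in µM. Fold change is versus the wild-type EC50.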
# [6] = Metabolic stability in human liver microsomes assessed as compound remaining at 5 uM in presence of 0.5 uM ritonavir by RP-HPLC; type: ADME, Microsome; conditions: with ritonavir 0.5 uM, read-out: Stability
# [7] = system: Human immunodeficiency virus 1; assay: Antiviral activity against wild type HIV1; type: functional, organism-based
# [8] = Metabolic stability in dog liver microsomes assessed as compound remaining at 5 uM in presence of 2.5 uM ritonavir by RP-HPLC; type: ADME, Canis lupus familiaris, Microsome; conditions: with ritonavir 2.5 uM, read-out: Stability
# [9] = system: Human immunodeficiency virus 1; assay: Antiviral activity against HIV1 mutant strain 4; type: functional, organism-based
# [10] = system: Human immunodeficiency virus 1; assay: Antiviral activity against HIV1 3B; type: functional, organism-based; conditions: Human immunodeficiency virus 1, 3B
# [11] = Metabolic stability in rat liver microsomes assessed as compound remaining at 5 uM by RP-HPLC; type: ADME, Microsome; conditions: read-out: Stability; method in brief: as §1
# [12] = Metabolic stability in rat liver microsomes assessed as compound remaining at 5 uM in presence of 0.5 uM ritonavir by RP-HPLC; type: ADME, Microsome; conditions: with ritonavir 0.5 uM, read-out: Stability
# [13] = system: Human immunodeficiency virus 1; assay: Antiviral activity against HIV1 mutant strain 1; type: functional, organism-based
# Method in brief: (§3)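 PhenoSense phenotypic susceptibility assay on multi-drug-resistant clinical HIV-1 protease variant strains, run in parallel with a wild-type reference. EC50 read in µM. Fold change is mutant EC50 divided by wild-type EC50.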
# [14] = system: Human immunodeficiency virus 1; assay: Antiviral activity against HIV1 mutant strain 6; type: functional, organism-based
# [15] = system: Human immunodeficiency virus 1; assay: Antiviral activity against HIV1 3B in presence of 50% human serum; type: functional, organism-based; conditions: Human immunodeficiency virus 1, 3B
# [16] = system: Human immunodeficiency virus 1; assay: Antiviral activity against HIV1 mutant strain 2; type: functional, organism-based
# Method in brief: (§4)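 PhenoSense phenotypic assay. Strain 2 protease carries L10I, G16A, K45V, F53L, I54V, K55N, D60E, L63P, A71V, I72K, V77I, V82F, I84V, L90M, I93L. EC50 in µM. Fold change is versus the wild-type EC50.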
# [17] = system: Human immunodeficiency virus 1; assay: Antiviral activity against HIV1 mutant strain 5; type: functional, organism-based
# [18] = Metabolic stability in human liver microsomes assessed as compound remaining at 5 uM by RP-HPLC; type: ADME, Microsome; conditions: read-out: Stability; method in brief: as §1
# [19] = system: Human immunodeficiency virus 1; assay: Antiviral activity against HIV1 mutant strain 3; type: functional, organism-based
# Protease = Protease (Human immunodeficiency virus 1, UniProt Q9YQ12); assay: Inhibition of HIV1 protease
# [20] = Metabolic stability in human liver microsomes assessed as compound remaining at 5 uM in presence of NADPH by RP-HPLC; type: ADME, Microsome; conditions: read-out: Stability; method in brief: as §1
# [21] = Cmax in Beagle dog at 15 mg/kg, po; type: ADME, organism-based, Canis lupus familiaris; set-up: dose 15 mg/kg, route oral; conditions: in vivo
# [22] = Oral bioavailability in Beagle dog at 15 mg/kg; type: ADME, organism-based, Canis lupus familiaris; conditions: in vivo
# [23] = Volume of distribution at steady state in Beagle dog at 15 mg/kg, iv; type: ADME, organism-based, Canis lupus familiaris; set-up: dose 15 mg/kg, route intravenous; conditions: in vivo, read-out: Vdss
# [24] = Tmax in Beagle dog at 15 mg/kg, po; type: ADME, organism-based, Canis lupus familiaris; set-up: dose 15 mg/kg, route oral; conditions: in vivo
# Liver [25] = assay: Metabolic stability in dog liver microsomes assessed as compound remaining in presence of UDPGA by RP-HPLC; type: ADME, Canis lupus familiaris, Microsome; method in brief: as §1
# [26] = AUC in Beagle dog at 15 mg/kg, po; type: ADME, organism-based, Canis lupus familiaris; set-up: dose 15 mg/kg, route oral; conditions: plasma
# [27] = Metabolic stability in human liver microsomes assessed as compound remaining at 5 uM in presence of UDPGA by RP-HPLC; type: ADME, Microsome; conditions: read-out: Stability; method in brief: as §1
# Liver [28] = assay: Metabolic stability in dog liver microsomes assessed as compound remaining in presence of NADPH by RP-HPLC; type: ADME, Canis lupus familiaris, Microsome; method in brief: as §1
# [29] = Plasma clearance in Beagle dog at 15 mg/kg, iv; type: ADME, organism-based, Canis lupus familiaris; set-up: dose 15 mg/kg, route intravenous
# [30] = Plasma concentration in Beagle dog at 15 mg/kg, po after 12 hrs; type: ADME, organism-based, Canis lupus familiaris; set-up: dose 15 mg/kg, route oral
# [31] = system: Human immunodeficiency virus 1; assay: Antiviral activity against multidrug resistant HIV1; type: functional, organism-based; method in brief: as §3
# [32] = AUC in Beagle dog at 15 mg/kg, po co-administered with 7.5 mg/kg of ritonavir, po; type: ADME, organism-based, Canis lupus familiaris; conditions: plasma
# [33] = Cmax in Beagle dog at 15 mg/kg, po co-administered with 7.5 mg/kg of ritonavir, po; type: ADME, organism-based, Canis lupus familiaris; set-up: dose 15 mg/kg, route oral; conditions: in vivo
# [34] = system: Human immunodeficiency virus 1; assay: Ratio of EC50 for HIV1 mutant strain 3 to EC50 for wild type HIV1; type: functional
# [35] = system: Human immunodeficiency virus 1; assay: Ratio of EC50 for HIV1 mutant strain 7 to EC50 for wild type HIV1; type: functional; method in brief: as §2
# [36] = system: Human immunodeficiency virus 1; assay: Ratio of EC50 for HIV1 mutant strain 4 to EC50 for wild type HIV1; type: functional
# [37] = system: Human immunodeficiency virus 1; assay: Ratio of EC50 for HIV1 mutant strain 6 to EC50 for wild type HIV1; type: functional
# [38] = system: Human immunodeficiency virus 1; assay: Ratio of EC50 for HIV1 mutant strain 2 to EC50 for wild type HIV1; type: functional; method in brief: as §4
# [39] = Plasma concentration in Beagle dog at 15 mg/kg, po after 12 hrs co-administered with 7.5 mg/kg of ritonavir, po; type: ADME, organism-based, Canis lupus familiaris
# [40] = system: Human immunodeficiency virus 1; assay: Ratio of EC50 for HIV1 mutant strain 1 to EC50 for wild type HIV1; type: functional; method in brief: as §3
# [41] = system: Human immunodeficiency virus 1; assay: Ratio of EC50 for HIV1 mutant strain 5 to EC50 for wild type HIV1; type: functional
# [42] = Tmax in Beagle dog at 15 mg/kg, po co-administered with 7.5 mg/kg of ritonavir, po; type: ADME, organism-based, Canis lupus familiaris; conditions: in vivo
# Protease, sequence (Q9YQ12 whole entry): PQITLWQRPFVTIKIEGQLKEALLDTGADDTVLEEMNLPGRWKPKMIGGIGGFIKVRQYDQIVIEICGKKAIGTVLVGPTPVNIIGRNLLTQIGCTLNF
structure (smiles),measurement,setting,value
Cc1cccc(C)c1OCC(=O)N[C@@H](Cc1ccccc1)[C@@H](O)C[C@H](Cc1ccccc1)NC(=O)[C@H](C(C)C)N1CCCNC1=O [LOPINAVIR],remaining at 5 µM,[1],> 95%
same,remaining at 5 µM,[2],> 95%
same,remaining at 5 µM,[3],16%
same,remaining at 5 µM,[4],83%
same,pEC50,[5],6.67
same,remaining at 5 µM,[6],> 95%
same,pEC50,[7],8.43
same,remaining at 5 µM,[8],> 95%
same,pEC50,[9],7.18
same,pEC50,[10],8.10
same,remaining at 5 µM,[11],11%
same,remaining at 5 µM,[12],83%
same,pEC50,[13],6.67
same,pEC50,[14],6.39
same,pEC50,[15],8.10
same,pEC50,[16],6.60
same,pEC50,[17],6.09
same,remaining at 5 µM,[18],10%
same,pEC50,[19],6.18
Cc1ccccc1CNC(=O)[C@H]1N(C(=O)[C@@H](O)[C@H](Cc2ccccc2)NC(=O)c2cccc(O)c2C)CSC1(C)C,remaining at 5 µM,[1],59%
same,pKi,Protease,10.46
same,remaining at 5 µM,[2],31%
same,remaining at 5 µM,[20],27%
same,Cmax,[21],3100 nM
same,remaining at 5 µM,[3],46%
same,remaining at 5 µM,[4],92%
same,bioavailability,[22],25%
same,remaining at 5 µM,[6],56%
same,Vd,[23],1.6 L/kg
same,Tmax,[24],0.5 h
same,Stability,Liver [25],91%
same,AUC,[26],6.5 µM·h
same,remaining at 5 µM,[27],55%
same,remaining at 5 µM,[8],93%
same,Stability,Liver [28],49%
same,pEC50,[10],7.59
same,remaining at 5 µM,[11],12%
same,remaining at 5 µM,[12],16%
same,clearance,[29],15 mL/min/kg
same,pEC50,[15],7.28
same,concentration at 12 h,[30],30 nM
same,remaining at 5 µM,[18],13%
COc1cccc(C[C@H](NC(=O)c2cccc(N)c2Cl)[C@H](O)C(=O)N2CSC(C)(C)[C@H]2C(=O)NCc2c(C)cccc2C)c1,remaining at 5 µM,[1],> 95%
same,pKi,Protease,9.87
same,remaining at 5 µM,[2],55%
same,remaining at 5 µM,[20],64%
same,Cmax,[21],2800 nM
same,remaining at 5 µM,[3],36%
same,remaining at 5 µM,[4],90%
same,bioavailability,[22],71%
same,pEC50,[5],7.38
same,remaining at 5 µM,[6],93%
same,pIC50,[31],7.66
same,AUC,[32],52.8 µM·h
same,Cmax,[33],5300 nM
same,Vd,[23],1.3 L/kg
same,Tmax,[24],2 h
same,Ratio EC50,[34],22
same,pEC50,[7],8.25
same,Stability,Liver [25],> 95%
same,Ratio EC50,[35],7
same,Ratio EC50,[36],4
same,AUC,[26],15.6 µM·h
same,remaining at 5 µM,[27],> 95%
same,Ratio EC50,[37],17
same,remaining at 5 µM,[8],> 95%
same,Stability,Liver [28],47%
same,pEC50,[9],7.66
same,pEC50,[10],8.40
same,remaining at 5 µM,[11],21%
same,remaining at 5 µM,[12],41%
same,Ratio EC50,[38],19
same,concentration at 12 h,[39],2950 nM
same,pEC50,[13],6.82
same,clearance,[29],18.3 mL/min/kg
same,pEC50,[14],7.02
same,Ratio EC50,[40],27
same,Ratio EC50,[41],38
same,pEC50,[15],8.22
same,Tmax,[42],3 h
same,pEC50,[16],6.97
same,concentration at 12 h,[30],130 nM
same,pEC50,[17],6.67
same,remaining at 5 µM,[18],49%
same,pEC50,[19],6.91
